According to ChEMBL document CHEMBL1145801, “Inhibition of Cdc25 phosphatases by indolyldihydroxyquinones” (J Med Chem, 2003):
pIC50, pKi: −log10 of the molar value.

Key:
[1] = molecular target: T1, M-phase inducer phosphatase 1 (Homo sapiens) (UniProt P30304); assay: Percent inhibition of cell division cycle 25A at 50 uM
T1 sequence (whole entry): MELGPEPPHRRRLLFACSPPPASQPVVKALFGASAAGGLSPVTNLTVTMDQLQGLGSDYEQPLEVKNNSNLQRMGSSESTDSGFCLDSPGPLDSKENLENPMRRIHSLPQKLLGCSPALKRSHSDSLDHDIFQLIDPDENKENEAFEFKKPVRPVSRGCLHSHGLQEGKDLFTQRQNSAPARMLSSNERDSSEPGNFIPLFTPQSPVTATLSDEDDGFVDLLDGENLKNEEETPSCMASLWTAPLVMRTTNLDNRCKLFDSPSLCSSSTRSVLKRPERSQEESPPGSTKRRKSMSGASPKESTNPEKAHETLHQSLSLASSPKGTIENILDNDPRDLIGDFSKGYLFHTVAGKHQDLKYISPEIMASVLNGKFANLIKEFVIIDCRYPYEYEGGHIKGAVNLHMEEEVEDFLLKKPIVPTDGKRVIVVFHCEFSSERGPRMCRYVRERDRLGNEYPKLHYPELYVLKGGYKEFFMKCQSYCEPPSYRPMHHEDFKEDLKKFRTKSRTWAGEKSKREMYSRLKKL
Method in brief: (§1)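 Single-point screen at 50 μM inhibitor against Cdc25A, Cdc25B or Cdc25C with 50 μM 3-O-methylfluorescein phosphate, product followed at 477 nm in time-dependent assays. Activity was compared with a simultaneous no-inhibitor control, and selected compounds were run in duplicate (average error ±7%).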

[2] = molecular target: T2, M-phase inducer phosphatase 1 (Homo sapiens, UniProt P30304); assay: Eight point inhibitory concentration against Cell division cycle 25A was determined
T2 sequence (P30304 whole entry): T1 sequence (whole entry)
Method in brief: (§2)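 Phosphatase activity measured with 3-O-methylfluorescein phosphate at 50 μM (~5 × Km), product formation followed at 477 nm by UV-vis under initial velocity conditions (2–5% turnover) in time-dependent assays. Eight inhibitor concentrations were used, and IC50 was obtained by fitting to a dose–response equation.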

[3] = molecular target: T3, M-phase inducer phosphatase 2 (Homo sapiens, UniProt P30305); assay: Eight point inhibitory concentration against Cell division cycle 25B was determined
T3 sequence (P30305 whole entry): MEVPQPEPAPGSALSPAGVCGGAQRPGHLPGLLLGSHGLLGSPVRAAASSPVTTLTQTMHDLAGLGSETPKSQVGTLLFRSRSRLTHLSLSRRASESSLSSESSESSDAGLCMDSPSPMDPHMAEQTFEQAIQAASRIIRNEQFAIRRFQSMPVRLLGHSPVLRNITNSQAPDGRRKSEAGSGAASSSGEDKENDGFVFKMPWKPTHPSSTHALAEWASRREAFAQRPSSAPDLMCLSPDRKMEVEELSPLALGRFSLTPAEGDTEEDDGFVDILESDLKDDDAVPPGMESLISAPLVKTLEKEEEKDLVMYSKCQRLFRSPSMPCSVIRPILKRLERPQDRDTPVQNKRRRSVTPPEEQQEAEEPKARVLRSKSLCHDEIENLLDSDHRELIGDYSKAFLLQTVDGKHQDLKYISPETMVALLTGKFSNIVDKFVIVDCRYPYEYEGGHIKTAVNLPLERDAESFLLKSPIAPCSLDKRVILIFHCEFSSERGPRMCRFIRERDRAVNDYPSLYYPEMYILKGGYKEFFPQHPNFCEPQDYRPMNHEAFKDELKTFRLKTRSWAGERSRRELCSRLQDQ
Method in brief: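 Cdc25B activity read by UV-vis at 477 nm as product formed from 3-O-methylfluorescein phosphate (mFP) at 50 μM (~5 × Km), time-dependent, initial-velocity conditions (2–5% turnover); eight inhibitor concentrations, IC50 fitted to eq 1. Each reaction compared with a simultaneous no-inhibitor control; selected compounds run in duplicate.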

[4] = molecular target: T4, M-phase inducer phosphatase 3 (Homo sapiens) (UniProt P30307); assay: Percent inhibition of cell division cycle 25 degree C at 50 uM; method in brief: as §1
T4 sequence (whole entry): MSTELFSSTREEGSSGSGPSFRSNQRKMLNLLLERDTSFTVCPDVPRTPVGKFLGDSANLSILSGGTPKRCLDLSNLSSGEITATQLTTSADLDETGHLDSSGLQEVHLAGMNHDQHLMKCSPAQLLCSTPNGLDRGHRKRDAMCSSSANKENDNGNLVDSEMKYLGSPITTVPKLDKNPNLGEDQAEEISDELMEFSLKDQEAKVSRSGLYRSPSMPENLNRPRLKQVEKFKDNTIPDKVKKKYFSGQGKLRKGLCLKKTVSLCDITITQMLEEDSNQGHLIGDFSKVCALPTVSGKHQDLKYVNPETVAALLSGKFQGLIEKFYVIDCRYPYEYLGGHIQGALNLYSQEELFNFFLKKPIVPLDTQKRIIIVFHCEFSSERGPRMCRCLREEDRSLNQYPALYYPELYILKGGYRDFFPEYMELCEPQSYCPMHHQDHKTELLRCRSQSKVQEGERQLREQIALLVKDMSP

[5] = molecular target: T5, M-phase inducer phosphatase 2 (Homo sapiens) (UniProt P30305); assay: Percent inhibition of cell division cycle 25B at 50 uM; method in brief: as §1
T5 sequence (whole entry): T3 sequence (P30305 whole entry)

[6] = molecular target: T6, M-phase inducer phosphatase 3 (Homo sapiens, UniProt P30307); assay: Eight point inhibitory concentration against Cell division cycle 25 degree C was determined; method in brief: as §2
T6 sequence (P30307 whole entry): T4 sequence (whole entry)

[7] = molecular target: T3, M-phase inducer phosphatase 2; assay: Inhibitory concentration of compound against Cell division cycle 25B was determined using CDK2-p-TpY/Cyclin A as a substrate
Method in brief: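 Cdc25B dephosphorylation of 300 nM Cdk2-pTpY/CycA protein substrate was run in time-dependent assays at eight inhibitor concentrations to give IC50. Reactions were quenched with TCA, and bovine serum albumin carrier (1 mg/mL) was added only after the quench so that it was absent during inhibitor exposure.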

[8] = molecular target: T3, M-phase inducer phosphatase 2; assay: Inhibitory constant of compound against Cell division cycle 25B was determined using mFP as a substrate
[9] = molecular target: T7, M-phase inducer phosphatase 2 (Homo sapiens, UniProt P30305); assay: Inhibitory concentration of compound against truncated mutant of Cdc25B phosphatase was determined
Method in brief: (§3)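 Cdc25B catalytic domain constructs (wild-type, site-directed point mutants, truncated); activity with 3-O-methylfluorescein phosphate at 50 μM (~5 × Km), product read at 477 nm by UV-vis under initial velocity (2–5% turnover); eight inhibitor concentrations, IC50 fitted; values are mean of two determinations.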

[10] = molecular target: M-phase inducer phosphatase 2 (Homo sapiens, UniProt P30305, F489A); assay: Inhibitory concentration of compound against mutant F475A of Cdc25B phosphatase was determined; method in brief: as §3
M-phase inducer phosphatase 2 (Homo sapiens, UniProt P30305, F489A), sequence (P30305 whole entry F489A): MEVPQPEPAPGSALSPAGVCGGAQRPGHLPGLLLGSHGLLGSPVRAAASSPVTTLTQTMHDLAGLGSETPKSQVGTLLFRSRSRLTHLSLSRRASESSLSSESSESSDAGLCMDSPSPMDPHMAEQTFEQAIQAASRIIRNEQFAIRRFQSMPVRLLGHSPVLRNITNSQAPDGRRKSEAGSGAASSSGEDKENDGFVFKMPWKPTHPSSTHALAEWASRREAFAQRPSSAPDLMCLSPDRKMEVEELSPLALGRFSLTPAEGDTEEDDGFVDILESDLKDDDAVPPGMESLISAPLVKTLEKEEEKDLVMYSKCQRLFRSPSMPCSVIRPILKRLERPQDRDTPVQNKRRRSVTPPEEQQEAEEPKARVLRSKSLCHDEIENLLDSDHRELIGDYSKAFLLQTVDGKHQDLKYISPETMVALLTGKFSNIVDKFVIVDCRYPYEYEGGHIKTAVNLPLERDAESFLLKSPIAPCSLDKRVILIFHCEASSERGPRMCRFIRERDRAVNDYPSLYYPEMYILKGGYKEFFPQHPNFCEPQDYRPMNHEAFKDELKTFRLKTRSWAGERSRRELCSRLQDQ

[11] = molecular target: M-phase inducer phosphatase 2 (Homo sapiens, UniProt P30305, R496L); assay: Inhibitory concentration of compound against mutant R482L of Cdc25B phosphatase was determined; method in brief: as §3
M-phase inducer phosphatase 2 (Homo sapiens, UniProt P30305, R496L), sequence (P30305 whole entry R496L): as the sequence (P30305 whole entry F489A) above, with A489F, R496L counted along it

[12] = molecular target: T3, M-phase inducer phosphatase 2; assay: Inhibitory constant of compound against Cdc25B phosphatase was determined using mFP as a substrate
[13] = molecular target: M-phase inducer phosphatase 2 (Homo sapiens, UniProt P30305, E488Q); assay: Inhibitory concentration of compound against mutant E474Q of Cdc25B phosphatase was determined; method in brief: as §3
M-phase inducer phosphatase 2 (Homo sapiens, UniProt P30305, E488Q), sequence (P30305 whole entry E488Q): as the sequence (P30305 whole entry F489A) above, with E488Q, A489F counted along it

[14] = molecular target: T7, M-phase inducer phosphatase 2; assay: Inhibitory concentration of compound against mutant WT of Cdc25B phosphatase was determined; method in brief: as §3
[15] = molecular target: T3, M-phase inducer phosphatase 2; assay: Inhibitory concentration of compound against Cdc25B phosphatase was determined using CDK2-p-TpY/Cyclin A as a substrate
Method in brief: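 Cdc25B IC50 with Cdk2-pTpY/CycA protein substrate at 300 nM; eight inhibitor concentrations; time-dependent assays; 1 mg/mL BSA carrier added only after TCA quench, not during reaction.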

[16] = molecular target: T4, M-phase inducer phosphatase 3 (Homo sapiens); assay: Percent inhibition against Cdc25C phosphatase at 50 uM of compound; method in brief: as §1
[17] = molecular target: T7, M-phase inducer phosphatase 2; assay: Inhibitory constant of compound against Cell division cycle 25B was determined

Compound | inhibition [1] [%] | pIC50 [2] | pIC50 [3] | inhibition [4] [%] | inhibition [5] [%] | pIC50 [6] | further results
O=C1C=C(O)C(=O)C(c2c[nH]c3c(OCc4ccccc4)cccc23)=C1O | 98 | 5.38 | 5.38 | 85 | 97 | 5.16 | –
CC(C)=CCc1c(Cl)cc(Cl)c2c(C3=C(O)C(O)=CC(=O)C3=O)c[nH]c12 | – | 5.30 | 5.64 | – | – | 5.06 | pIC50 [7]: 5.07; pKi [8]: 6.37
O=C1/C(=N/CCc2cc(Br)c(O)c(Br)c2)C=C(O)c2cccnc21 | – | 4.82 | 4.46 | – | – | 4.46 | –
O=C1C=C(O)C(=O)C(c2c[nH]c3cccc(Cl)c23)=C1O | 22 | 4.55 | < 4.30 | 0 | 21 | < 4.30 | –
Cc1ccccc1Cc1cccc2c(C3=C(O)C(O)=CC(=O)C3=O)c[nH]c12 | 100 | 6.00 | 6.00 | 94 | 97 | 5.46 | –
O=C1C=C(O)C(=O)C(c2c[nH]c3c(-c4ccccc4)cccc23)=C1O | 99 | 5.60 | 5.60 | 91 | 92 | 4.57 | –
CCCc1cccc2c(C3=C(O)C(O)=CC(=O)C3=O)c[nH]c12 | 72 | 5.38 | 4.23 | 79 | 23 | < 4.30 | –
O=C1C=C(O)C(=O)C(c2c[nH]c3ccccc23)=C1O | 33 | 4.60 | 4.74 | 69 | 75 | 4.52 | pIC50 [9]: 4.47; pIC50 [10]: 4.12; pIC50 [11]: 4.14; pKi [12]: 4.89; pIC50 [13]: 3.70; pIC50 [14]: 4.74; pIC50 [15]: < 4.30
CC(C)=CCC/C(C)=C/Cc1cccc2c(C3=C(O)C(O)=CC(=O)C3=O)c[nH]c12 | 86 | 6.00 | – | 96 | 95 | 5.00 | –
Cc1ccc2[nH]cc(C3=C(O)C(O)=CC(=O)C3=O)c2c1 | 100 | 5.09 | – | – | 61 | – | inhibition [16]: 55%
O=C1C=C(O)C(=O)C(c2c[nH]c3ccc(OCc4ccccc4)cc23)=C1O | 100 | 5.26 | – | 26 | 50 | – | –
O=C1C=C(O)C(=O)C(c2c[nH]c3ccc(Br)cc23)=C1O | 83 | 5.24 | – | 26 | 55 | – | –
O=C1C=C(O)C(=O)C(c2c[nH]c3c(Cc4ccccc4)cccc23)=C1O | 100 | 5.64 | 5.64 | 98 | 97 | 4.82 | –
CC(C)(C)c1cccc2c(C3=C(O)C(O)=CC(=O)C3=O)c[nH]c12 | 93 | 5.14 | 5.14 | 37 | 33 | < 4.30 | –
O=C1C=C(O)C(=O)C(c2c[nH]c3c2ccc2ccccc23)=C1O | 99 | 5.60 | 4.62 | 75 | 79 | 4.82 | –
O=C1C=C(O)C(=O)C(c2c[nH]c3cc(Cl)ccc23)=C1O | 100 | 5.38 | 4.85 | 81 | 92 | 4.40 | –
CC(C)=CCC/C(C)=C/CC/C(C)=C/Cc1cccc2c(C3=C(O)C(O)=CC(=O)C3=O)c[nH]c12 | 96 | 5.62 | 5.62 | 85 | 89 | 5.46 | pKi [17]: 6.19
CC1(c2[nH]c3ccccc3c2C2=C(O)C(O)=CC(=O)C2=O)CC1 | 0 | – | – | 0 | 17 | – | –
O=C1C=C(O)C(=O)C(c2c[nH]c3cc(OCc4ccccc4)ccc23)=C1O | 82 | – | – | 92 | 97 | – | –
CC(C)=CCc1c(Cl)ccc2c(C3=C(O)C(O)=CC(=O)C3=O)c[nH]c12 | – | 5.40 | 5.14 | – | – | 4.96 | –
O=C1C=C(O)C(=O)C(c2c[nH]c3c(F)cccc23)=C1O | 100 | – | – | 68 | 67 | – | –
COc1cccc2c(C3=C(O)C(O)=CC(=O)C3=O)c[nH]c12 | 0 | – | – | 13 | 15 | – | –
O=C1C=C(O)C(=O)C(c2c(C3CC3)[nH]c3ccccc23)=C1O | 22 | 4.46 | < 4.30 | 0 | 32 | < 4.30 | –
Cn1cc(C2=C(O)C(O)=CC(=O)C2=O)c2ccccc21 | 18 | – | – | 19 | 42 | – | –
